The values below come from ChEMBL document CHEMBL1154048, “Design, synthesis and pharmacological evaluation of new 1-[3-(4-arylpiperazin-1-yl)-2-hydroxy-propyl]-3,3-diphenylpyrrolidin-2-one derivatives with antiarrhythmic, antihypertensive, and alpha-adrenolytic activity” (Eur J Med Chem, 2009).

The test system of assay [1] is Rattus norvegicus. As to the kind of experiment: Hypotensive activity in normotensive Wistar rat assessed as systolic blood pressure at 5 mg/kg, iv after 20 mins (Rvb=139 +/- 0.6 mmHg). Format: functional, Artery.
Assay [2] relates to Rattus norvegicus. Description: Hypotensive activity in normotensive Wistar rat assessed as systolic blood pressure at 5 mg/kg, iv after 30 mins (Rvb=138 +/- 0.9 mmHg). The assay is classed as functional, Artery.
The target of the next assay is Guinea pig spleen α1B (Cavia porcellus, UniProt H0WBQ9). Description: Antagonist activity at Alpha-1B adrenoceptor in guinea pig spleen assessed as inhibition of noradrenaline-induced contraction after 30 mins. Format: functional, tissue-based. To be noted: read-out: pA2 (converted). The gist of the method:
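Guinea-pig spleen strips equilibrated 100 min with repeated noradrenaline stimulation and washout. Two cumulative noradrenaline concentration–response curves were run 60 min apart, before and after a 30 min antagonist incubation, with propranolol present throughout to block β-adrenoceptors. Contraction was expressed as % of the first-curve maximum. EC50 was fitted by non-linear regression, and Schild analysis of concentration ratios gave pA2. n ≥ 5.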

In the case of `COc1ccccc1N1CCN(CC(O)CN2CCC(c3ccccc3)(c3ccccc3)C2=O)CC1.Cl.Cl` (stereo not drawn), in the assay with Rattus norvegicus [1], the Activity was 118 mmHg.
Turning to `Cl.Cl.O=C1N(CC(O)CN2CCN(c3ccccc3C(F)(F)F)CC2)CCC1(c1ccccc1)c1ccccc1` (stereo not drawn), in the assay with Rattus norvegicus [2], the Activity is 116 mmHg.
`CCOc1ccccc1N1CCN(CC(O)CN2CCC(c3ccccc3)(c3ccccc3)C2=O)CC1.Cl.Cl` (stereo not drawn): at Guinea pig spleen α1B, the Kb was 281 nM.
